Experimental data as given in ChEMBL document CHEMBL1156480, “Insensitivity to Abeta42-lowering nonsteroidal anti-inflammatory drugs and gamma-secretase inhibitors is common among aggressive presenilin-1 mutations” (J Biol Chem, 2007).

Tests used:
Format in all cases: cell-based
Set-up in all cases: scale not given: the % may be the effect or the level left
[1] = target: Presenilin-1 (Homo sapiens) (UniProt P49768); experiment: Reduction of human wild type PS1-induced amyloid beta-40 level in CHO cells overexpressing human APP751 at 100 nM after 24 hrs by liquid phase electrochemiluminescence assay relative to control
CHO [2] = experiment: Reduction of human PS1 delta exon9 mutant-induced amyloid beta-40 level in CHO cells overexpressing human APP751 at 100 nM after 24 hrs by liquid phase electrochemiluminescence assay relative to control
How it was run: (§1)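 APP751 CHO cells stably expressing PS1-ΔExon9, PS1-L166P or PS1-WT, cultured in parallel in serum-containing medium. Treated 24 h with increasing γ-secretase inhibitor concentrations or DMSO. Conditioned-media Abeta40/Abeta42 quantified by LPECL against synthetic peptide standards (16–2000 pg/ml). Duplicates normalized to DMSO. n = 3, one-way ANOVA with Dunnett's test versus PS1-WT.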

[3] = test system: Presenilin-1 (Homo sapiens), P49768 [L166P]; experiment: Reduction of human PS1 L166P mutant-induced amyloid beta-40 level in CHO cells overexpressing human APP751 at 100 nM after 24 hrs by liquid phase electrochemiluminescence assay relative to control; how it was run: as §1
[4] = target: Presenilin-1 (Homo sapiens) (UniProt P49768); experiment: Reduction of human wild type PS1-induced amyloid beta-40 level in CHO cells overexpressing human APP751 at 250 nM after 24 hrs by liquid phase electrochemiluminescence assay relative to control
CHO [5] = experiment: Reduction of human PS1 delta exon9 mutant-induced amyloid beta-40 level in CHO cells overexpressing human APP751 at 250 nM after 24 hrs by liquid phase electrochemiluminescence assay relative to control; how it was run: as §1
[6] = test system: Presenilin-1 (Homo sapiens), P49768 [L166P]; experiment: Reduction of human PS1 L166P mutant-induced amyloid beta-40 level in CHO cells overexpressing human APP751 at 250 nM after 24 hrs by liquid phase electrochemiluminescence assay relative to control; how it was run: as §1
[7] = target: Presenilin-1 (Homo sapiens) (UniProt P49768); experiment: Reduction of human wild type PS1-induced amyloid beta-40 level in CHO cells overexpressing human APP751 at 500 nM after 24 hrs by liquid phase electrochemiluminescence assay relative to control
CHO [8] = experiment: Reduction of human PS1 delta exon9 mutant-induced amyloid beta-40 level in CHO cells overexpressing human APP751 at 500 nM after 24 hrs by liquid phase electrochemiluminescence assay relative to control; how it was run: as §1
[9] = test system: Presenilin-1 (Homo sapiens), P49768 [L166P]; experiment: Reduction of human PS1 L166P mutant-induced amyloid beta40 level in CHO cells overexpressing human APP751 at 500 nM after 24 hrs by liquid phase electrochemiluminescence assay relative to control; how it was run: as §1
[10] = target: Presenilin-1 (Homo sapiens) (UniProt P49768); experiment: Reduction of human wild type PS1-induced amyloid beta-42 level in CHO cells overexpressing human APP751 at 100 nM after 24 hrs by liquid phase electrochemiluminescence assay relative to control
CHO [11] = experiment: Reduction of human PS1 delta exon9 mutant-induced amyloid beta-42 level in CHO cells overexpressing human APP751 at 100 nM after 24 hrs by liquid phase electrochemiluminescence assay relative to control; how it was run: as §1
[12] = test system: Presenilin-1 (Homo sapiens), P49768 [L166P]; experiment: Reduction of human PS1 L166P mutant-induced amyloid beta-42 level in CHO cells overexpressing human APP751 at 100 nM after 24 hrs by liquid phase electrochemiluminescence assay relative to control; how it was run: as §1
[13] = target: Presenilin-1 (Homo sapiens) (UniProt P49768); experiment: Reduction of human wild type PS1-induced amyloid beta-42 level in CHO cells overexpressing human APP751 at 250 nM after 24 hrs by liquid phase electrochemiluminescence assay relative to control
CHO [14] = experiment: Reduction of human PS1 delta exon9 mutant-induced amyloid beta-42 level in CHO cells overexpressing human APP751 at 250 nM after 24 hrs by liquid phase electrochemiluminescence assay relative to control; how it was run: as §1
[15] = test system: Presenilin-1 (Homo sapiens), P49768 [L166P]; experiment: Reduction of human PS1 L166P mutant-induced amyloid beta-42 level in CHO cells overexpressing human APP751 at 250 nM after 24 hrs by liquid phase electrochemiluminescence assay relative to control; how it was run: as §1
[16] = target: Presenilin-1 (Homo sapiens) (UniProt P49768); experiment: Reduction of human wild type PS1-induced amyloid beta-42 level in CHO cells overexpressing human APP751 at 500 nM after 24 hrs by liquid phase electrochemiluminescence assay relative to control
CHO [17] = experiment: Reduction of human PS1 delta exon9 mutant-induced amyloid beta-42 level in CHO cells overexpressing human APP751 at 500 nM after 24 hrs by liquid phase electrochemiluminescence assay relative to control
[18] = test system: Presenilin-1 (Homo sapiens), P49768 [L166P]; experiment: Reduction of human PS1 L166P mutant-induced amyloid beta-42 level in CHO cells overexpressing human APP751 at 500 nM after 24 hrs by liquid phase electrochemiluminescence assay relative to control; how it was run: as §1

Activity [1]: 8.1% | Activity [3]: 41.5% | Activity [4]: 2.95% | Activity [6]: 20.6% | Activity [7]: 1.92% | Activity [9]: 13.1% | Activity [10]: 11.3% | Activity [12]: 62.3% | Activity [13]: 3.28% | Activity [15]: 44.1% | Activity [16]: 2.59% | Activity [18]: 34.2%
SMILES: CC(C)C[C@H](NC(=O)C(Cc1ccccc1)C[C@@H](O)[C@H](Cc1ccccc1)NC(=O)OC(C)(C)C)C(=O)N[C@@H](Cc1ccccc1)C(N)=O (single isomer, unassigned)
Activity (CHO [2]): 86.3% | Activity (CHO [5]): 54% | Activity (CHO [8]): 33.4% | Activity (CHO [11]): 98.3% | Activity (CHO [14]): 54.5% | Activity (CHO [17]): 34.1%
